Screening data deposited in PubChem by several laboratories.
Diaph act CS: activates diaphorase or chemically reduces, flagging diaphorase assay artifacts; Diaphorase/resazurin coupled assay, resorufin fluorescence, 16 min; active compounds read high; 1 = vehicle wells, 0 = NADH-free wells; activation factor at 20 µM; actives 0.005% (n = 190,000);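 active means diaphorase activity raised at least twofold by the compound at 20 µM; inactive means activation factor below 2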
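Test system: Clostridium kluyveri diaphorase, purified enzyme; input: enzyme 0.07 U/mL final; buffer or medium: 50 mM HEPES pH 7.4 with 4.542 mM MgCl2, 0.005% Tween 20; also added: 0.114 mM NADH and 0.1 mM resazurin, final amounts; schedule: 16 min enzyme reaction, ambient temperature; technique: fluorescence of resorufin, 544 nm excitation, 590 nm emission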
14-3-3 Bad PPI: disrupts binding of bovine 14-3-3 zeta to phospho-Bad peptide | P63103 | actives 0.71% (n = 220,000) | TR-FRET 14-3-3zeta/Dy647-pBad peptide displacement, 1 h | inhibition, % at 21.7 µM;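 active means inhibition above about 70%, limit read from the data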
Target sequence (P63103 whole entry, looked up): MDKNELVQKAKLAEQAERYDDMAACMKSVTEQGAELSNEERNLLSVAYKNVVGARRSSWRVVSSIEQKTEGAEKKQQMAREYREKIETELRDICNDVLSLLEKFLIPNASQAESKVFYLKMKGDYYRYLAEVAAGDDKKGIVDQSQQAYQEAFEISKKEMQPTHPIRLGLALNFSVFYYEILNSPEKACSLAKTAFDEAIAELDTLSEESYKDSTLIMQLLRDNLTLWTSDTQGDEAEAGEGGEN
Hck Nef HTS: inhibitors of human Hck kinase activated by Nef; Recombinant Hck-YEEI plus Nef, Z-Lyte FRET kinase assay; inhibition, % at 20 µM; actives 0.68% (n = 220,000); P08631; AID 463187;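 active means Hck-Nef kinase inhibition above about 50%, limit read from the data; inactive means inhibition below that limit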
eIF4E-4G inh: inhibitors of eIF4E and eIF4G interaction in translation initiation | TR-FRET eIF4E-eIF4GI(517-606) binding, 2 h | inhibition, % at 21.7 µM | actives 0.37% (n = 220,000) | AID 782
p47phox inh: blocks human p47phox regulatory protein of NADPH oxidases; P14598; p47phox/p22phox peptide binding, fluorescence polarization, 2 h; inhibition, % at 24.7 µM; actives 0.53% (n = 220,000); AID 1274
Target sequence (P14598 whole entry, looked up): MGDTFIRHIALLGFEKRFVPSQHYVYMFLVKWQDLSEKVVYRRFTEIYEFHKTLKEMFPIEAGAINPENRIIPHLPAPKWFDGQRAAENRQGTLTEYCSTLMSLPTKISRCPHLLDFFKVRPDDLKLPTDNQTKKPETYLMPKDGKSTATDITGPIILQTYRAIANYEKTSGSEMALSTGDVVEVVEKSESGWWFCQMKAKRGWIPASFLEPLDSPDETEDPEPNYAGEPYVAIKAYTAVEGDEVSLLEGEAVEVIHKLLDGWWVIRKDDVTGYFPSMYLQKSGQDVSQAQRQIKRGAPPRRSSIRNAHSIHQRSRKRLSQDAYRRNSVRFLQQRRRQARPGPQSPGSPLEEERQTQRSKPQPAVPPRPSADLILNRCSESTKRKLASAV
Large screens that a line does not name were inactive; [ ] = remark or other dose. A selection: hits, their analogues and other compounds. The true share with any hit is near 2%.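 How the source made its calls, unless noted: active means inhibition above about 30% (limit read from the data); inactive means the rest.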

CS(=O)(=O)c1[nH]nc(-c2ccccc2Cl)c1C#N	none (no result: Diaph act CS)
Cc1cc(C)n(-c2nnc3n2N=C(c2ccccc2)CS3)n1	eIF4E-4G inh 42
Cc1cc(C(=O)NC(Cc2ccccc2)C(=O)O)c(C)o1 (configuration not stated)	none (no result: Diaph act CS)
O=C(NCCCO)Nc1ccc2nc(-c3ccco3)c(-c3ccco3)nc2c1	eIF4E-4G inh 48
N#Cc1nc(COc2ccc(F)cc2)oc1N1CCC(Cc2ccccc2)CC1	p47phox inh 50.3
COc1ccc(O)c(C(=O)c2cc(SCC(=O)O)c3nc4sc5c(c4c(=O)n3c2)CCCC5)c1	eIF4E-4G inh 39 (no result: Diaph act CS)
CCOc1ccc(OCC)c(N=c2oc3c(C)ncc(CO)c3cc2C(N)=O)c1	none
COc1ccccc1Oc1ccc2c(c1)C(=O)N(c1cccc3ncccc13)C2=O	p47phox inh 36
CCOc1cc2[nH]c(=S)n(CCC(=O)NCc3ccc(OC)cc3)c(=O)c2cc1OCC	p47phox inh 35
COc1cc(CN2CCN(c3cccc(C)c3C)CC2)cc(OC)c1O	none
CC(C)OCCCn1c(-c2ccco2)nc2nc3ccccc3nc21	Hck Nef HTS 131
O=C(c1cccs1)N1CCN(Cc2ccncc2)CC1	14-3-3 Bad PPI 73.5
O=C(CN(Cc1cccs1)C(=O)CNS(=O)(=O)c1ccc(F)cc1)NCC1CCCO1 (configuration not stated)	none
CCN1CCN(C(C)C(=O)NC2CCCCC2)CC1 (configuration not stated)	none (no result: Diaph act CS)
COc1ccc(-c2nnn(CC(=O)N(CCCN3CCOCC3)C(C(=O)NC3CCCC3)c3ccco3)n2)cc1 (configuration not stated)	none
CC(C)(C)OC(=O)N1CCCC1C(=O)NCCc1ccccc1 (configuration not stated)	none
CC(=O)N(C)C1=C(N2CCOCC2)C(=O)c2ccccc2C1=O	none
COc1ccc(Cc2nc3ccccc3n2CC(=O)N/N=C/c2ccc(C)cc2O)cc1OC	14-3-3 Bad PPI 83
Cc1ccc(NC(=O)CC2C(=O)NCCN2C(=S)Nc2ccccc2)c(C)c1 (configuration not stated)	14-3-3 Bad PPI 75
COCCCNC(=S)NCCNc1nc2c(C)c(C)ccc2cc1C#N	none
N#Cc1c(/N=C/c2ccco2)oc(-c2ccccc2)c1-c1ccccc1	14-3-3 Bad PPI 93.0[fluorescence artefact?]
CCOC(=O)c1c(N)sc2c(O)c(Br)ccc12	eIF4E-4G inh 39.1[fluorescence artefact?]
O=S(=O)(c1ccc(Br)s1)N1CCNCC1	none (no result: Diaph act CS)
CS(=O)(=O)N1CCN(c2ccc(NC(=O)c3cccnc3Cl)cc2)CC1	none
CCOc1ccc(NC(=O)CN2C(=O)CSC(C)C2=O)cc1 (configuration not stated)	none
CCOC(=O)C1=C(c2ccccc2)NC(=O)NC1c1cc(Cl)c(O)c(OC)c1 (configuration not stated)	none
CC1Cc2ccccc2N1C(=O)CO/N=C/c1ccccc1OC(F)F (configuration not stated)	none
O=C(c1ccc(F)cc1)N1CCN(C(=O)c2cccnc2)CC1	none
Cc1cc(=O)oc2c(N)c(O)ccc12	none
COCCn1c(SCC(=O)N2CCCc3ccccc32)nc2ccccc2c1=O	p47phox inh 68.2
Cc1c(NC(=O)c2ccc(-c3cccc([N+](=O)[O-])c3)o2)c(=O)n(-c2ccccc2)n1C	none (no result: Diaph act CS)
NC(N)=NS(=O)(=O)c1ccc(NC(=S)NC(=O)c2sc3ccccc3c2Cl)cc1	14-3-3 Bad PPI 76
CCCNc1cc(=S)nc(N)[nH]1	none (no result: Diaph act CS)
N#CC1(C#N)COC23CCCCC2C1(C#N)C(=N)O3 (configuration not stated)	p47phox inh 141
O=C(CO/N=C/c1ccccc1OC(F)F)N1CCc2ccccc21	14-3-3 Bad PPI 83.9[fluorescence artefact?]
O=C(/C=C1\C(=O)Nc2ccccc21)/C=C1\C(=O)Nc2ccccc21	14-3-3 Bad PPI 93.3 (no result: Diaph act CS)
C#CCOCCOCCOCCNc1nc(N2CCN(C(=O)[C@H]([C@@H](C)CC)n3cc([C@@H](N)CC(C)C)nn3)CC2)nc(N2CCN(C(=O)[C@H](Cc3cc4ccccc4[nH]3)n3cc([C@@H](N)Cc4ccc(O)cc4)nn3)CC2)n1	p47phox inh 53
CSc1ccccc1NC(=O)CSc1nncs1	none
Cc1cc2cc3c(cc2nc1SCC(=O)OC(C)C)OCCO3	14-3-3 Bad PPI 90.7[fluorescence artefact?]
Cc1ccc(NC(=O)CCn2cc(C(F)(F)F)ccc2=O)cc1	none (no result: Diaph act CS)
COCCN1C=C(C(=O)OC)C(c2cc(Br)c(OC)c(OC)c2)C(C(=O)OC)=C1	Hck Nef HTS 67.8
Cc1ccc(CSc2nnc(-c3ccc(S(=O)(=O)N4CCCC4)cc3)o2)cc1	none
COc1ccc(NC(=S)N2CCN(c3ncccn3)CC2)c(OC)c1	none (no result: Diaph act CS)
O=c1[nH]nc(-c2ccc(F)cc2)cc1Cc1ccc(F)cc1	p47phox inh 37.3 (no result: Diaph act CS)
CCOC(=O)C1=NOC(CNc2ncc(C(F)(F)F)cc2Cl)C1 (configuration not stated)	none
NS(=O)(=O)c1ccc(NCc2ccccc2OCc2ccccc2F)cc1	14-3-3 Bad PPI 82.0
C#CCOCCOCCOCCNc1nc(N2CCN(C(=O)C(Cc3cc4ccccc4[nH]3)n3cc(C(N)C(C)CC)nn3)CC2)nc(N2CCN(C(=O)C(Cc3cc4ccccc4[nH]3)n3cc(C(N)C(C)CC)nn3)CC2)n1 (configuration not stated)	p47phox inh 67
CCC(C)(C)c1ccc(OCCCC[n+]2cccc(C)c2C)c(C(C)(C)CC)c1	p47phox inh 49.2 (no result: Diaph act CS)
Nc1nnc(CC(=O)Nc2ccccc2)s1	none (no result: Diaph act CS)
c1csc(-c2nc3nc4ccccc4nc3n2Cc2ccc3c(c2)OCO3)c1	none
Nc1nc(NC(=O)c2cccs2)nn1-c1ccccc1	14-3-3 Bad PPI 82.5
COc1ccc(CNC[C@@H](CCCCN(C)Cc2ccc(OC)cc2)N2C[C@H](c3ccccc3)N(CCc3ccc(Cl)c(Cl)c3)C(=O)C2=O)cc1	Diaph act CS 2.2, p47phox inh 50
O=C(Nc1ccc2nc(-c3ccco3)c(-c3ccco3)nc2c1)NC1CC1	eIF4E-4G inh 41[fluorescence artefact?]
O=C1ON=C(c2ccccc2)/C1=C/c1ccc(-c2ccccc2[N+](=O)[O-])o1	p47phox inh 141.7
